Data from ChEMBL document CHEMBL1122791, “Inhibition of arabinose 5-phosphate isomerase. An approach to the inhibition of bacterial lipopolysaccharide biosynthesis” (J Med Chem, 1984).
The source made the active and inactive calls. No cut-off for these calls is given here.

Key:
[1] = system: arabinose 5-phosphate isomerase (Escherichia coli); assay: Inhibitory activity against Arabinose-5-phosphate isomerase at a concentration of 5 mM; Not active.
[2] = target: arabinose 5-phosphate isomerase (Escherichia coli) (UniProt P45395); assay: Inhibitory activity against Arabinose-5-phosphate isomerase at a concentration of 3 mM; Not active.
Sequence of arabinose 5-phosphate isomerase (Escherichia coli) (UniProt P45395) (P45395 whole entry, looked up): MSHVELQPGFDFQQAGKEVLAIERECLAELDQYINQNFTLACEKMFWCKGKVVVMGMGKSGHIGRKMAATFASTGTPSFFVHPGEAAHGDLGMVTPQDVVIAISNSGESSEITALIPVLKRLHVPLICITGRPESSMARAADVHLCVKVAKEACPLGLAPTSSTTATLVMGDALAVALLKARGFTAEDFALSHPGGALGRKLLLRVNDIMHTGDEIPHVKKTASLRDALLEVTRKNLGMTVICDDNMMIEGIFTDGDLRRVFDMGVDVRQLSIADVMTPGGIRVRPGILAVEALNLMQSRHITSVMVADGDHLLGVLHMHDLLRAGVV

[3] = system: arabinose 5-phosphate isomerase (Escherichia coli); assay: Inhibitory activity against Arabinose-5-phosphate isomerase; Unstable.
[4] = system: arabinose 5-phosphate isomerase (Escherichia coli); assay: Inhibitory activity against Arabinose-5-phosphate isomerase at a concentration of 1.5 mM; Not active.
[5] = system: arabinose 5-phosphate isomerase (Escherichia coli); assay: Inhibitory activity against Arabinose-5-phosphate isomerase at a concentration of 2 mM; Not active.
[6] = target: arabinose 5-phosphate isomerase (Escherichia coli) (UniProt P45395); assay: Inhibitory activity against Arabinose-5-phosphate isomerase at a concentration of 2.4 mM; Not active.
[7] = system: arabinose 5-phosphate isomerase (Escherichia coli); assay: Inhibitory activity against Arabinose-5-phosphate isomerase at a concentration of 6 mM; Not active.
[8] = target: arabinose 5-phosphate isomerase (Escherichia coli) (UniProt P45395); assay: Inhibitory activity against Arabinose-5-phosphate isomerase at a concentration of 12 mM; Not active.
[9] = system: arabinose 5-phosphate isomerase (Escherichia coli); assay: Inhibitory activity against Arabinose-5-phosphate isomerase at a concentration of 6 mM
[10] = system: arabinose 5-phosphate isomerase (Escherichia coli); assay: Inhibitory activity against Arabinose-5-phosphate isomerase at a concentration of 5 mM; NA = not active at 5
[11] = target: T1, Arabinose 5-phosphate isomerase KdsD (Salmonella typhimurium (strain LT2 / SGSC1412 / ATCC 700720), UniProt Q8ZLS1); assay: Inhibitory activity against Arabinose-5-phosphate isomerase; Interfered.
T1 sequence (Q8ZLS1 whole entry): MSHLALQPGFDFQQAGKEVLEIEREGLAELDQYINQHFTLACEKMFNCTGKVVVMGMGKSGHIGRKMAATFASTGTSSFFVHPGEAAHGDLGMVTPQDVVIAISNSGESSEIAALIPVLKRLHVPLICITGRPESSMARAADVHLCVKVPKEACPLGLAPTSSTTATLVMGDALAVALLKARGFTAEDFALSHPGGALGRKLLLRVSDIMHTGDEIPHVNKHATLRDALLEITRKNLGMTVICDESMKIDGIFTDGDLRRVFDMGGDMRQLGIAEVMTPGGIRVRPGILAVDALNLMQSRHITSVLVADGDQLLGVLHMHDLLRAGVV
Method in brief: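 Isomerase from E. coli B cells, purified 50-fold. Inhibitor and enzyme were preincubated 2 min at 37 °C in 0.1 M histidine buffer, pH 7.5. The reaction was started with 10 mM (stock) D-arabinose 5-phosphate or D-ribulose 5-phosphate. It was stopped at 0, 3, 6, 9 and 12 min with cysteine HCl, then H2SO4. Ketose was read at 540 nm by carbazole colour (30 min, 37 °C).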

[12] = system: arabinose 5-phosphate isomerase (Escherichia coli); assay: Inhibitory activity against Arabinose-5-phosphate isomerase; Not active.
[13] = compound: O=P(O)(O)OC[C@H]1O[C@@H](O)[C@@H](O)[C@@H]1O; assay: Inhibitory activity against Arabinose-5-phosphate isomerase; conditions: Escherichia coli B

Question: With O=P(O)(O)OCC1OC(O)C(F)C1O (stereo not given) as the molecule, how does the inhibition [1] read?
Answer: Its inhibition is “inactive”.

Question: With COC1C(COP(=O)(O)O)OC(O)C1O (stereo not given) as the molecule, how does the inhibition [2] read?
Answer: The inhibition was “inactive”.

Question: How did the “I 50” value [3] turn out when CC(=O)CC(=O)OC[C@H]1O[C@H](O)[C@@H](O)[C@@H]1O was run?
Answer: The value was “Unstable”.

Question: O=P(O)(O)OCC(O)C(O)CCO (stereo not given) was tested. Which inhibition [4] did it give?
Answer: Its inhibition is “inactive”.

Question: O=P(O)(O)OCC1OC(O)CC1O (stereo not given) was tested. Which inhibition [5] did it give?
Answer: The inhibition was “inactive”.

Question: O=P(O)(O)OCC(O)C(O)C(O)C(O)CO (stereo not given) was tested. Which inhibition [6] did it give?
Answer: The inhibition was “inactive”.

Question: What about the inhibition [7] of the same molecule?
Answer: The inhibition was “inactive”.

Question: Which inhibition [8] does the source give for NS(=O)(=O)OC[C@H]1OC(=O)[C@H](O)[C@@H]1O here?
Answer: Its inhibition is “inactive”.

Question: With O=C1O[C@H](CCl)[C@@H](O)[C@H]1O as the molecule, how does the inhibition [9] read?
Answer: Its inhibition is 12%.

Question: O=P(O)(O)OCC1OC(O)C(O)C1OCc1ccccc1 (stereo not given) was tested. Which inhibition [7] did it give?
Answer: Its inhibition is “inactive”.

Question: C[C@H]1OC(O)[C@H](O)[C@H]1O (stereo not given in full) was tested. Which inhibition [10] did it give?
Answer: Its inhibition is “inactive”.

Question: With O=[N+]([O-])OC[C@H]1O[C@H](O)[C@@H](O)[C@@H]1O as the molecule, how does the “I 50” value [11] read?
Answer: The value was “Interfered”.

Question: For O=C(O)C(=O)OC[C@H]1OC(=O)[C@H](O)[C@@H]1O, which inhibition [12] is on record?
Answer: Its inhibition is “inactive”.

Question: For O=C1O[C@H](CO)[C@@H](O)[C@H]1O, which inhibition [7] is on record?
Answer: Its inhibition is “inactive”.

B1: Arabinose 5-phosphate isomerase KdsD (Salmonella typhimurium (strain LT2 / SGSC1412 / ATCC 700720)), Q8ZLS1 (protein)
chain: MSHLALQPGFDFQQAGKEVLEIEREGLAELDQYINQHFTLACEKMFNCTGKVVVMGMGKSGHIGRKMAATFASTGTSSFFVHPGEAAHGDLGMVTPQDVVIAISNSGESSEIAALIPVLKRLHVPLICITGRPESSMARAADVHLCVKVPKEACPLGLAPTSSTTATLVMGDALAVALLKARGFTAEDFALSHPGGALGRKLLLRVSDIMHTGDEIPHVNKHATLRDALLEITRKNLGMTVICDESMKIDGIFTDGDLRRVFDMGGDMRQLGIAEVMTPGGIRVRPGILAVDALNLMQSRHITSVLVADGDQLLGVLHMHDLLRAGVV
Question: B1 was tested. Which Km [13] did it give?
Answer: Its Km is 200 µM.
